From PubChem
Gli-Sufu antag = antagonists of Gli-Sufu signaling; Sufu-KO-LIGHT fibroblasts, Gli luciferase reporter luminescence; inhibition, % at 5 µM; 340,000 compounds, 0.74% hits; AID 588413;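 active means inhibition above about 55%, limit read from the data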;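 further: 0% = DMSO-treated cells and 100% = wells with medium but no cells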
UPR CHOP act = activators of apoptotic arm of unfolded protein response (CHOP); 330,000 compounds, 0.34% hits; CHO-CHOP luciferase reporter, UPR activation, luminescence; percent of tunicamycin response over DMSO baseline; activation, % at 10 µM;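 active means at 10 µM dose, activation of 40% or more, normalized to positive control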;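 further: 100% = tunicamycin at 10 µg/mL and 0% = DMSO alone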
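Material: CHO-CHOP cells, stable luciferase reporter of PERK-eIF2a-CHOP signalling; quantity: 500 reporter cells seeded per well; buffer or medium: F12 medium containing 10% fetal bovine serum; compound: one dose, 10 µM in 0.5% DMSO; incubation: 6 h compound treatment, 37 °C; measured by: Steady-Glo luciferase luminescence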
UPR XBP1 act = adaptive UPR (XBP1) activation | activation, % at 20 µM | 330,000 compounds, 0.33% hits | CHO-XBP1 luciferase reporter, IRE1-XBP1 UPR activation, luminescence; percent of tunicamycin response, DMSO as zero;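 active means versus positive control, 20 µM dose yields 30% or more activation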;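 further: 100% = tunicamycin at 10 µg/mL and 0% = DMSO only wells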
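Material: CHO-XBP1 cells stably carrying IRE1-XBP1-driven luciferase reporter / Amount: 1000 cells per well / Compound: 20 µM, 1% DMSO / Times: 6 h treatment, 37 °C / Detection: luciferase luminescence / Measure: % activation of reporter signal versus tunicamycin and DMSO controls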
697 NFkB inh = lowers PMA/ionomycin-induced NF-kB signal in 697 B cells | 697 B-cell NF-kB luciferase reporter, 16 h | 330,000 compounds, 0.33% hits | AID 435022 | inhibition, % at 4 µM; in the data active means inhibition above about 35%
Jurkat NFkB inh = inhibitors of the PMA/ionomycin-induced NF-kB reporter in Jurkat cells; PMA/ionomycin-induced NF-kB luciferase reporter, luminescence; inhibition, % at 4 µM; 330,000 compounds, 0.53% hits; in the data active means inhibition above about 50%
CHOP inhibitor = CHOP inhibition in unfolded protein response; inhibition, % at 10 µM; AID 2732; CHO-K1 CHOP-promoter luciferase, tunicamycin-induced, 15-18 h; 220,000 compounds, 3.8% hits;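 active means compounds that reduced the stress-induced luciferase reporter signal by more than about 70% of percent inhibition, limit read from the data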;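 further: 0% = tunicamycin plus vehicle and 100% = wells without tunicamycin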
CHOP confirm = confirmation of CHOP induction inhibitors | shares compounds with CHOP inhibitor | 2,100 compounds, 45% hits | inhibition, % at 10 µM | CHO-CHOP promoter luciferase reporter, tunicamycin-induced, luminescence | AID 504437;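 active means mean of three repeat readings of reporter signal inhibition above a set limit, cut at about 70% in these data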;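 further: 0% = tunicamycin plus vehicle and 100% = wells lacking tunicamycin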
Numbers without * were called inactive. Most compounds without a hit are left out; they make up all but 3.9% or so of the library.

COc1ccc(OC)c(NC(=O)CN(c2ccc(C)cc2)S(=O)(=O)c2c(C)n[nH]c2C)c1 was read as Gli-Sufu antag -5.8, UPR CHOP act 2.7, UPR XBP1 act 0.1, 697 NFkB inh -4.5 and Jurkat NFkB inh 15.9.
Screening Cc1ccc(C)c(NS(=O)(=O)c2c(C)nc3sccn3c2=O)c1 returned Gli-Sufu antag 4.9, UPR CHOP act 1.3, UPR XBP1 act 4.0, 697 NFkB inh -5.9 and Jurkat NFkB inh -18.2.
COC(=O)c1cc(S(=O)(=O)NCC2CCN(Cc3ccccc3F)CC2)c[nH]1 was read as Gli-Sufu antag 10.2, UPR CHOP act 1.3, UPR XBP1 act -2.8, 697 NFkB inh -59.8 and Jurkat NFkB inh -6.5.
For CC(/C=N/n1c(C2CCCCC2)n[nH]c1=S)=C\c1ccccc1 the results were Gli-Sufu antag -3.6, UPR CHOP act -1.5, UPR XBP1 act 1.8, 697 NFkB inh 1.5, Jurkat NFkB inh -5.1, CHOP inhibitor 107.2* and CHOP confirm 101.5*.
Screening Cc1ccc(S(=O)(=O)N(C)CC(O)Cn2c3ccccc3c3ccccc32)cc1 (configuration not stated) returned Gli-Sufu antag 5.6, UPR CHOP act 1.0, UPR XBP1 act 2.7, 697 NFkB inh 1.0, Jurkat NFkB inh -6.2, CHOP inhibitor 100.9* and CHOP confirm 41.7.
For CCc1ccc(C(=O)/C=C/c2ccc([N+](=O)[O-])o2)cc1 the results were Gli-Sufu antag -2.1, UPR CHOP act -2.3, UPR XBP1 act -3.4, 697 NFkB inh 11.2, Jurkat NFkB inh 12.6, CHOP inhibitor 105.7* and CHOP confirm 139.8*.
Screening COc1cc(-c2nc3ccc4ccccc4c3c3c2CCC3)cc(OC)c1O returned Gli-Sufu antag -6.8, UPR CHOP act 1.0, UPR XBP1 act -3.0, 697 NFkB inh 1.2, Jurkat NFkB inh 2.6, CHOP inhibitor 102.5* and CHOP confirm 106.3*.
Screening NC(=O)CC(NC(=O)Cc1ccc(Br)cc1)c1ccc(NCc2cc(F)ccc2F)c([N+](=O)[O-])c1 (configuration not stated) returned Gli-Sufu antag 9.8, UPR CHOP act -1.7, UPR XBP1 act -0.5, 697 NFkB inh -2.7, Jurkat NFkB inh -3.8, CHOP inhibitor 97.0* and CHOP confirm 6.8.
For O=C(N/N=C/C=C\c1ccccc1[N+](=O)[O-])c1cc(-c2ccc3ccccc3c2)n[nH]1 the results were Gli-Sufu antag -8.9, CHOP inhibitor 106.2* and CHOP confirm -33.8.
For Cc1ccc(Cc2cnc(NC(=O)c3ccco3)s2)cc1 the results were Gli-Sufu antag -74.7, UPR CHOP act -1.3, UPR XBP1 act -5.3, 697 NFkB inh -236.3, Jurkat NFkB inh -93.9 and CHOP inhibitor 30.6.
`CCOc1ccc(-n2c(SCC(=O)Nc3ccc(Br)cc3)nc3n[nH]c(C)c3c2=N)cc1` gave Gli-Sufu antag 4.1, UPR CHOP act 11.6, UPR XBP1 act -0.9, 697 NFkB inh 18.5, Jurkat NFkB inh 28.2, CHOP inhibitor 103.4* and CHOP confirm 107.6*.
`O=C(CCNS(=O)(=O)c1ccccc1)N1CCCCCCC1` gave Gli-Sufu antag -21.2, UPR CHOP act 1.4, UPR XBP1 act -3.9, 697 NFkB inh 15.0 and Jurkat NFkB inh 0.8.
For CCOC(=O)C1(CCOc2ccccc2)CCN(C(=O)CCSC)CC1 the results were Gli-Sufu antag -17.6.
Cc1nc(Nc2ccc(F)cc2)[nH]c(=O)c1CCC(C)C was read as Gli-Sufu antag 11.2, UPR CHOP act -0.7, UPR XBP1 act -2.4, 697 NFkB inh -12.0, Jurkat NFkB inh 16.6, CHOP inhibitor 104.5* and CHOP confirm 106.9*.
For CCCCCCn1c(CN2CCN(Cc3ccccc3)CC2)nc2c1c(=O)n(C)c(=O)n2C the results were Gli-Sufu antag 14.6, UPR CHOP act -0.5, UPR XBP1 act -1.5, 697 NFkB inh -44.5, Jurkat NFkB inh -9.2, CHOP inhibitor 100.0* and CHOP confirm 120.2*.
For O=[N+]([O-])c1ccc(NC(=S)NCCc2ccc(Cl)cc2)cc1 the results were Gli-Sufu antag -17.4, UPR CHOP act -1.4, UPR XBP1 act -8.4, 697 NFkB inh -4.4, Jurkat NFkB inh 20.1, CHOP inhibitor 105.3* and CHOP confirm 94.0*.
